In ChEMBL document CHEMBL1821692, “Synthesis and evaluation of diarylthiazole derivatives that inhibit activation of sterol regulatory element-binding proteins” (J Med Chem, 2011):
Converted amounts (≈) assume the structure as drawn. The source made the active and inactive calls. The calls are words filed in the database; no cut-off is given here.

What was measured:
Hepatocyte [1] = assay: Metabolic stability in mouse hepatocytes at 1 uM after 90 mins by LC-MS/MS analysis; assay type: ADME, cell-based; conditions: 1.5 h
Outline: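 Each compound at 1 μM incubated at 37 °C in Leibovitz L-15 medium with mouse hepatocytes (3×10^5 cells mL⁻¹), in duplicate with shaking. […] After centrifugation the supernatant went to LC-MS/MS. Controls were compound in medium alone, and 7-ethoxycoumarin/7-hydroxycoumarin for phase I/II activity.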

[2] = Aqueous solubility of the compound at pH 3 after 24 hrs by LC-MS/MS analysis; assay type: physicochemical; conditions: buffer, pH 3, 24 h
Outline: (§1)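 DMSO stock diluted to 250 μM in aqueous buffer at pH 3 or pH 7 and held 24 h. Solution filtered through a 0.22 μm membrane; compound in the filtrate quantified by LC-MS/MS.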

[3] = Apparent permeability at 10 uM after 4 hrs by PAMPA; assay type: ADME
Outline: (§2)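 Passive diffusion across 15% soy lecithin in n-dodecane artificial membrane on a filter plate. […] Sandwich incubated 4 h at 37 °C. Acceptor, donor and initial donor solutions quantified by LC-MS/MS; Papp and % membrane retention calculated.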

[4] = Aqueous solubility of the compound at pH 7 after 24 hrs by LC-MS/MS analysis; assay type: physicochemical; conditions: buffer, pH 7, 24 h; outline: as §1
Hepatocyte [5] = assay: Half life in mouse hepatocytes at 1 uM after 90 mins by LC-MS/MS analysis; assay type: ADME, cell-based, Liver; conditions: 1.5 h
Outline: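 Compound at 1 μM incubated at 37 °C with shaking in Leibovitz L-15 medium with mouse hepatocytes (3×10^5 cells mL⁻¹), in duplicate. […] Medium-only incubations served as negative controls; 7-ethoxycoumarin and 7-hydroxycoumarin were positive controls for phase I/II activity.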

[6] = Apparent permeability assessed as membrane retention at 10 uM after 4 hrs by PAMPA; assay type: ADME; outline: as §2
[7] = target: T1, Sterol regulatory element-binding protein 2 (Homo sapiens) (UniProt Q12772); conditions: CHO-K1; 1 to 20 uM
T1 sequence (whole entry): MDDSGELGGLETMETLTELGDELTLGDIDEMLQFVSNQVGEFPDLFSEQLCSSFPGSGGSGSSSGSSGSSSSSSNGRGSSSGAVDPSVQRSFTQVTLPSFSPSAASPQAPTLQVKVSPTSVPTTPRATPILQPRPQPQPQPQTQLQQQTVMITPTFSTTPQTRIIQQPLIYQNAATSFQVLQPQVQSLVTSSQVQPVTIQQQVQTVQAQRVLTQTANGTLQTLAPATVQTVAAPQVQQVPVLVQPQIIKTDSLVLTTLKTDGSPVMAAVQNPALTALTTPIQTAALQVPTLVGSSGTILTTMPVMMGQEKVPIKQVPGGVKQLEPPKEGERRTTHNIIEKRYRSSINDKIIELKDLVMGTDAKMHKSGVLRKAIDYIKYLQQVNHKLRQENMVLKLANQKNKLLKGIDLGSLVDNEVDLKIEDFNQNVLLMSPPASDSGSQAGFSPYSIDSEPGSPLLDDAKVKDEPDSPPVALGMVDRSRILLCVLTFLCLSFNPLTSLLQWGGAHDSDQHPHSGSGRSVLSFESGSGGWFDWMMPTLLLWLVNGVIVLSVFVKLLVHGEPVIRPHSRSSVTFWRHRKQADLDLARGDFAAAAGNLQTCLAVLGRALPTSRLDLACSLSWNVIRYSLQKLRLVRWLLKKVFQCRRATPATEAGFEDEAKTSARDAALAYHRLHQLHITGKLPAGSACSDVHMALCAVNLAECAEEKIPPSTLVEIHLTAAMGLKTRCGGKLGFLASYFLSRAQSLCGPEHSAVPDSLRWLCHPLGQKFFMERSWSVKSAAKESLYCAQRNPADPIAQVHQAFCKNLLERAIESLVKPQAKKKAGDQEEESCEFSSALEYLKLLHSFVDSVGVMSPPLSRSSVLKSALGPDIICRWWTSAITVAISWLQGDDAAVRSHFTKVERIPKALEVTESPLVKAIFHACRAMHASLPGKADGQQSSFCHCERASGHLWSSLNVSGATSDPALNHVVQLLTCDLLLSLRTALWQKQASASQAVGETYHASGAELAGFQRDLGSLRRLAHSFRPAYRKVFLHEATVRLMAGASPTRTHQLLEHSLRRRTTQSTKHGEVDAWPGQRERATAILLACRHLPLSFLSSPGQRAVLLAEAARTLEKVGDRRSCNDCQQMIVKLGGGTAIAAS

| SMILES | Stability (Hepatocyte [1]) | solubility [2] | Papp [3] | solubility [4] | t1/2 (Hepatocyte [5]) | Activity [6] | inhibition [7] |
| --- | --- | --- | --- | --- | --- | --- | --- |
| CCCc1cc(-c2nc(-c3ccc(NC(C)C)cc3)cs2)ccn1 | Stable | > 225 µM | 10.59 nm/s | 3 µM (≈ 1.01 µg/mL) | 22.4 min | 93.95% | – |
| CCCc1cc(-c2nc(-c3ccc(C)cc3)cs2)ccn1 [FATOSTATIN] | Stable | 80 µM (≈ 23.6 µg/mL) | 7.555 nm/s | 2 µM (≈ 0.589 µg/mL) | 10.1 min | 94% | – |
| CCCc1cc(-c2nc(-c3ccc(NS(C)(=O)=O)cc3)cs2)ccn1 | Stable | > 225 µM | 149.8 nm/s | 33 µM (≈ 12.3 µg/mL) | 44.4 min | 97.35% | inactive |
| CC(=O)CC(c1ccccc1)c1c(O)c2ccccc2oc1=O (stereo not given) [WARFARIN] | – | – | – | – | – | 0% | – |
